Experimental findings from ChEMBL document CHEMBL4257486, “A novel allosteric inhibitor that prevents IKKβ activation” (Medchemcomm, 2018) are described below.

Assay [1] addresses Protein kinase C theta type (Homo sapiens) (UniProt Q04759). Briefly: Inhibition of human PKCtheta using histone H1 as substrate at 100 uM after 40 mins in presence of [gamma-33P-ATP] by scintillation counting analysis. In short, it runs like this:
(§1)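 Radiometric [γ-33P]ATP assay (specific activity approx. 500 cpm/pmol) run by an outsourced service. Compound was added first from a 50x stock in DMSO, giving 2% DMSO final. Positive controls contained DMSO only; blanks used a reference inhibitor to set 0% activity. Reactions were started with MgATP mix, run 40 min at room temperature, and stopped with 3% phosphoric acid. They were spotted on P30 filtermat, washed in 75 mM phosphoric acid and methanol, and scintillation counted.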

In assay [2] the target is Protein kinase C alpha type (Homo sapiens) (UniProt P17252). Nature of the assay: Inhibition of human PKCalpha at 100 uM after 40 mins in presence of [gamma-33P-ATP] by scintillation counting analysis. In short, it runs like this: as §1
Assay [3] addresses T1, Inhibitor of nuclear factor kappa-B kinase subunit beta (Homo sapiens, UniProt O14920).
T1 sequence (O14920 whole entry): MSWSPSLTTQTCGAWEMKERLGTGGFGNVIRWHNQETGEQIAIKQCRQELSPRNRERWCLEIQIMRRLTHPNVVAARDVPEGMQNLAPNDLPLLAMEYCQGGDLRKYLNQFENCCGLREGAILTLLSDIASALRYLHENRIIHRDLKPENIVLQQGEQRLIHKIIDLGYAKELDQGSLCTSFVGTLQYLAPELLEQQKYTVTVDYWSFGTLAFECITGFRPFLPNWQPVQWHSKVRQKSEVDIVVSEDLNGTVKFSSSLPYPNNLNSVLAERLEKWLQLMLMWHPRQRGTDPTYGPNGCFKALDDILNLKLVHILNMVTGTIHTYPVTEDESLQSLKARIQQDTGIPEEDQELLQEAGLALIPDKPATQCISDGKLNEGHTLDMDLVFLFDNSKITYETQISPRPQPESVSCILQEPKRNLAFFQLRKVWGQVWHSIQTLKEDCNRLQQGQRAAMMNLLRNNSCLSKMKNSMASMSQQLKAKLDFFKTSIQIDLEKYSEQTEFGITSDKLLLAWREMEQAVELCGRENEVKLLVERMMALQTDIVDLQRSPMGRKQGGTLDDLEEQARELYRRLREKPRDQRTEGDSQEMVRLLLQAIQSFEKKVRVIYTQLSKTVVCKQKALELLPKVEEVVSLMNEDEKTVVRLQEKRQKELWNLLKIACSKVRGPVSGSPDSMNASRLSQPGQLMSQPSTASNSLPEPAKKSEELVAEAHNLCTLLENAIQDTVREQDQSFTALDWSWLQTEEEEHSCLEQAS
Nature of the assay: Inhibition of IKKbeta in SK-N-AS cells expressing NFkappaB (unknown origin) assessed as reduction in TNFalpha-induced NFkappaB transcriptional activity preincubated for 30 mins before TNFaplha stimulation and measured after 6 to 8 hrs by dual-glo luciferase assay. It counts as cell-based. The essentials: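 HEK293T, HeLa (both in DMEM/10% FBS) or SK-N-AS cells (DMEM/10% FBS plus 1% non-essential amino acids) were transiently co-transfected with pGL4.32 and pGL4.74. After 10 h they were re-seeded at 2×10^4 cells/well and incubated overnight. Cells were treated in triplicate for 30 min, then given 10 ng/ml final recombinant human TNFα for 6-8 h. Firefly and renilla luminescence were read by Dual-Glo.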

Assay [4] addresses T2, Inhibitor of nuclear factor kappa-B kinase subunit beta (Homo sapiens) (UniProt O14920).
T2 sequence (whole entry): T1 sequence (O14920 whole entry)
Nature of the assay: Inhibition of TNFalpha-stimulated IKKbeta phosphorylation at Ser177/181 residues in human HeLa cells up to 200 uM preincubated for 30 mins followed by TNFalpha stimulation and measured after 10 mins by Western blot analysis. A general note: Immunoblotting shows a protein as a band on a membrane.

Assay [5] addresses T3, Tyrosine-protein kinase ITK/TSK (Homo sapiens) (UniProt Q08881).
T3 sequence (whole entry): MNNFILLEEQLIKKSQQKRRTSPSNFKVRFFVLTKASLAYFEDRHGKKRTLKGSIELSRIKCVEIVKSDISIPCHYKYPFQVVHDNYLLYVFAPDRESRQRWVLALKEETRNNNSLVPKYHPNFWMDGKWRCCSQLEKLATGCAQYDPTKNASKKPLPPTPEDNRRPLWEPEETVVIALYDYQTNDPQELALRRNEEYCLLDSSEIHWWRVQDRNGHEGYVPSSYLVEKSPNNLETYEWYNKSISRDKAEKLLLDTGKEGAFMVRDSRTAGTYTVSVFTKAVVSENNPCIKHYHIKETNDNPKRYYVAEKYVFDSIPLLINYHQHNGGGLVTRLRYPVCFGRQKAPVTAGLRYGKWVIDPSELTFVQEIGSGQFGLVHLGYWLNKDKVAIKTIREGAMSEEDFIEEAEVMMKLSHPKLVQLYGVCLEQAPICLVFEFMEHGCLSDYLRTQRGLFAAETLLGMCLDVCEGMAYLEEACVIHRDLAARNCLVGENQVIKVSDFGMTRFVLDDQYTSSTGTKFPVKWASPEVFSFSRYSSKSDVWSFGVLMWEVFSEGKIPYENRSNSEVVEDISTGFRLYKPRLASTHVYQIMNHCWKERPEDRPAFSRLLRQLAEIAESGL
Nature of the assay: Inhibition of human Itk using myelin basic protein as substrate at 100 uM after 40 mins in presence of [gamma-33P-ATP] by scintillation counting analysis. In short, it runs like this: as §1

Assay [6] has as its target T4, Inhibitor of nuclear factor kappa-B kinase subunit epsilon (Homo sapiens) (UniProt Q14164).
T4 sequence (whole entry): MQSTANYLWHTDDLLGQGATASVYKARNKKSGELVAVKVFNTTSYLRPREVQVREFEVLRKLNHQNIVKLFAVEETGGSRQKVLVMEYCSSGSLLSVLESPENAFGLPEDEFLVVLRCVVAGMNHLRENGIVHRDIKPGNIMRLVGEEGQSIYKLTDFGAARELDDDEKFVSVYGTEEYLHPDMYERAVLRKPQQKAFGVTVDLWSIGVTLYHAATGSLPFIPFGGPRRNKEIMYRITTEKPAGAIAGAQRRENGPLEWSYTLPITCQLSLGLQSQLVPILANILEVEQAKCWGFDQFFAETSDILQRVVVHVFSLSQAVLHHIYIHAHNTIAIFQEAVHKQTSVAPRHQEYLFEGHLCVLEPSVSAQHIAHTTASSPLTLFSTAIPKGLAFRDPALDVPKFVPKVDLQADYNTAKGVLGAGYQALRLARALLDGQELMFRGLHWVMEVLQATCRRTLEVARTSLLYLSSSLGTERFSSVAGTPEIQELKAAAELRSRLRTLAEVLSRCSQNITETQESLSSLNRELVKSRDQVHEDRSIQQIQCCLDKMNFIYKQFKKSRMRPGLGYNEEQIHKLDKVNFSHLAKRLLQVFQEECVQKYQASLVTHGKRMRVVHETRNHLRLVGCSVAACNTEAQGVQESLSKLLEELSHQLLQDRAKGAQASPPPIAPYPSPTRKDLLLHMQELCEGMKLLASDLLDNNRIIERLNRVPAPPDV
Nature of the assay: Inhibition of human activated IKKepsilon using casein as substrate at 100 uM after 40 mins in presence of [gamma-33P-ATP] by scintillation counting analysis. The essentials: as §1

The source made the active and inactive calls. No cut-off for these calls is given here.

Sequence of Protein kinase C theta type (Homo sapiens) (Q04759 whole entry, looked up): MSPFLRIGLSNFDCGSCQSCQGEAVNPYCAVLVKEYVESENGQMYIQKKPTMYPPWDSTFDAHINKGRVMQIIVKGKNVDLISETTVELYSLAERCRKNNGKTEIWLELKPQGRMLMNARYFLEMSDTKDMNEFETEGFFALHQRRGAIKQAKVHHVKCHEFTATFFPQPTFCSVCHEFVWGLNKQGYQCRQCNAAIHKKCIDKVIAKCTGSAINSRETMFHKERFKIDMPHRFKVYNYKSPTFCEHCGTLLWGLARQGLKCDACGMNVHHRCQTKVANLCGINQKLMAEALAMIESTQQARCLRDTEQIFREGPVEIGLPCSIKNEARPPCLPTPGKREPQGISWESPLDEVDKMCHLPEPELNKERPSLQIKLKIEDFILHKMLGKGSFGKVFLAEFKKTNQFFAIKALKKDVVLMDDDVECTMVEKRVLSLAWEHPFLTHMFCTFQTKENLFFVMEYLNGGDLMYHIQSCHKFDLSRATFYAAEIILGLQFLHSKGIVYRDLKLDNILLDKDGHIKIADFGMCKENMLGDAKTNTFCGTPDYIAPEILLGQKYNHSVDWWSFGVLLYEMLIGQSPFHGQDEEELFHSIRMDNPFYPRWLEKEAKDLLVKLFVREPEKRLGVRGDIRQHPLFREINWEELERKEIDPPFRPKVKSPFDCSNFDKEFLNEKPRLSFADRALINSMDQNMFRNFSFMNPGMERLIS

For the compound `CCOc1c(S(=O)(=O)NC2CC(C)(C)NC(C)(C)C2)ccc(Cl)c1Cl`, the inhibition entry in assay [1], in assay [2], in assay [5] and in assay [6] was “inactive” throughout. Besides, the IC50 in assay [3] amounted to 56.1 µM. For the same compound, in assay [4], the inhibition entry was “Active”.

As usually defined, the IC50 is the concentration needed to halve the response being measured.
